{"source": "ChEMBL document CHEMBL2321752", "about": "“A potent and highly efficacious Bcl-2/Bcl-xL inhibitor” (J Med Chem, 2013)", "key": {"NCI-H1417": {"tested_on": "NCI-H1417", "assay": "Cytotoxicity against human NCI-H1417 cells assessed as growth inhibition after 4 days by WST assay", "assay_type": "functional, cell-based", "conditions": "NCI-H1417, 96 h", "how_it_was_run": "(§1)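 Human small-cell lung cancer line from ATCC, kept in RPMI-1640 with 10% FBS. Cells were exposed to serial compound concentrations for 4 days. WST-8 dye was then added for a further 1–2 h and absorbance read at 450 nm. IC50 was derived from absorbance of treated versus untreated cells. At least three independent experiments per cell line; standard deviation reported.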"}, "NCI-H187": {"tested_on": "NCI-H187", "assay": "Cytotoxicity against human NCI-H187 cells assessed as growth inhibition after 4 days by WST assay", "assay_type": "functional, cell-based", "conditions": "NCI-H187, 96 h", "how_it_was_run": "as §1"}, "NCI-H146 [1]": {"tested_on": "NCI-H146", "assay": "Antitumor activity against human NCI-H146 cells xenografted in SCID mouse assessed as tumor regression at 15 mg/kg, iv administered 5 days per week for 2 weeks", "assay_type": "functional, organism-based", "parameters": "dose 15 mg/kg", "how_it_was_run": "(§2)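 H146 cells (5×10^6, with Matrigel) implanted subcutaneously on the dorsal side of SCID mice, one tumor per mouse. Mice with tumors of 100–150 mm³ were randomized into groups of 8, mean volume 126 mm³. Vehicle or compound given intravenously at 15 mg/kg, daily, 5 days/week for 2 weeks. Tumor volume was followed over time.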"}, "Mus musculus [2]": {"tested_on": "Mus musculus", "assay": "Toxicity in SCID mouse xenografted with human NCI-H146 cells assessed as weight loss at 15 mg/kg, iv administered 5 days per week for 2 weeks", "assay_type": "organism-based", "parameters": "dose 15 mg/kg, route intravenous", "conditions": "in vivo", "how_it_was_run": "(§3)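 SCID mice carried subcutaneous H146 xenografts, 8 per group, starting mean tumor volume 126 mm³. Dosing was intravenous at 15 mg/kg, daily, 5 days/week for 2 weeks. Body weight and other signs of toxicity were monitored during and after treatment.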"}, "Mus musculus [3]": {"tested_on": "Mus musculus", "assay": "Toxicity in SCID mouse xenografted with human NCI-H146 cells 15 mg/kg, iv administered 5 days per week for 2 weeks", "assay_type": "organism-based", "parameters": "dose 15 mg/kg, route intravenous", "conditions": "in vivo", "how_it_was_run": "as §3"}, "Mus musculus [4]": {"tested_on": "Mus musculus", "assay": "Toxicity in SCID mouse 15 mg/kg, iv administered 5 days per week for 2 weeks", "assay_type": "organism-based", "parameters": "dose 15 mg/kg, route intravenous", "conditions": "in vivo", "how_it_was_run": "(§4)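 Tolerability run in non-tumor-bearing SCID mice. Compound given intravenously at 15 or 25 mg/kg, daily, 5 days a week for 2 weeks. Weight loss and other signs of toxicity were followed during and after treatment, and the maximum tolerated dose was set from weight loss.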"}, "[5]": {"assay": "Antitumor activity against human NCI-H146 cells xenografted in SCID mouse assessed as tumor volume at 15 mg/kg, iv administered 5 days per week for 2 weeks measured on day 117 (reference value: 130 mm'3)", "assay_type": "functional", "how_it_was_run": "as §2"}, "NCI-H146 [6]": {"tested_on": "NCI-H146", "assay": "Antitumor activity against human NCI-H146 cells xenografted in SCID mouse assessed as tumor regression at 15 mg/kg, iv administered 5 days per week for 2 weeks measured on day 62", "assay_type": "functional, organism-based", "parameters": "dose 15 mg/kg", "how_it_was_run": "as §2"}, "[7]": {"assay": "Toxicity in iv dosed SCID mouse assessed as weight loss administered 5 days per week for 2 weeks", "assay_type": "organism-based", "conditions": "in vivo", "how_it_was_run": "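Maximum tolerated dose study in SCID mice. Compound was given intravenously at 15 or 25 mg/kg, daily, 5 days a week for 2 weeks. Body weight loss and other signs of toxicity were monitored during and after treatment.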"}, "Mus musculus [8]": {"tested_on": "Mus musculus", "assay": "Toxicity in SCID mouse assessed as weight loss at 25 mg/kg, iv administered 5 days per week for 2 weeks relative to control", "assay_type": "organism-based", "parameters": "dose 25 mg/kg, route intravenous", "conditions": "in vivo", "how_it_was_run": "as §4"}, "Mus musculus [9]": {"tested_on": "Mus musculus", "assay": "Toxicity in SCID mouse assessed as weight loss at 15 mg/kg, iv administered 5 days per week for 2 weeks relative to control", "assay_type": "organism-based", "parameters": "dose 15 mg/kg, route intravenous", "conditions": "in vivo", "how_it_was_run": "as §4"}, "[10]": {"target": "Induced myeloid leukemia cell differentiation protein Mcl-1 (Homo sapiens, UniProt Q07820)", "sequence (Q07820 whole entry)": "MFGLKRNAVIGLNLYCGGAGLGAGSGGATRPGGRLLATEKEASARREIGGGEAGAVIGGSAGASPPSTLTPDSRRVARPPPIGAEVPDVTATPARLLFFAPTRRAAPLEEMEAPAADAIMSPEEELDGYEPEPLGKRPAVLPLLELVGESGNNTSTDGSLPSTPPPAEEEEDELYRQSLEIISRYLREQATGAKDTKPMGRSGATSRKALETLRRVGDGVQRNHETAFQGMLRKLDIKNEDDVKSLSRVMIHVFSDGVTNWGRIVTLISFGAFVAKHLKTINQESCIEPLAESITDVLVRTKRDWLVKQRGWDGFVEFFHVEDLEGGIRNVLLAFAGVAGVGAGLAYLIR", "assay": "Binding affinity to MCL1 (unknown origin) after 2 hrs by fluorescence polarization assay", "how_it_was_run": "(§5)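 Competitive FP binding assay. Preformed protein/fluorescent probe complexes were used at 1.5/1 nM for Bcl-2, 10/2 nM for Bcl-xL and 20/2 nM for Mcl-1. These were mixed with serially diluted inhibitor and shaken gently for 2 h at room temperature before millipolarization was read. IC50 came from nonlinear regression, and Ki was calculated from IC50.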"}, "[11]": {"assay": "Cytotoxicity against human NCI-H146 cells assessed as growth inhibition after 4 days by WST assay", "assay_type": "functional, cell-based", "conditions": "NCI-H146, 96 h"}, "Bcl-2-like protein 1": {"target": "Bcl-2-like protein 1 (Homo sapiens, UniProt Q07817)", "sequence (Q07817 whole entry)": "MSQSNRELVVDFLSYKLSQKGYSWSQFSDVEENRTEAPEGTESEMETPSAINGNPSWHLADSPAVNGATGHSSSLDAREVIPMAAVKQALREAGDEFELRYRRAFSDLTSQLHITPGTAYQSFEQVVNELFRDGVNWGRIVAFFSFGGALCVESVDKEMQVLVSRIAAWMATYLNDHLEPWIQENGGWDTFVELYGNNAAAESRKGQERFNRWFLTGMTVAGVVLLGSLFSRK", "assay": "Binding affinity to BCL-XL (unknown origin) after 2 hrs by fluorescence polarization assay", "how_it_was_run": "as §5"}, "[12]": {"target": "Apoptosis regulator Bcl-2 (Homo sapiens, UniProt P10415)", "sequence (P10415 whole entry)": "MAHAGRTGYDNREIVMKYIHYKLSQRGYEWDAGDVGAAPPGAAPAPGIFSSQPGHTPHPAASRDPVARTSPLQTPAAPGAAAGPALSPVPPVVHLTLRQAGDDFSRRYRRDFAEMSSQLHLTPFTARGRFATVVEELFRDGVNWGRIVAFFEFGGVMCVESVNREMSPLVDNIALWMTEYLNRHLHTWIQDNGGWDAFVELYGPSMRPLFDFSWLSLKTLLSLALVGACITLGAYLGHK", "assay": "Binding affinity to BCL2 (unknown origin) after 2 hrs by fluorescence polarization assay", "how_it_was_run": "as §5"}, "NCI-H146 [13]": {"tested_on": "NCI-H146", "assay": "Induction of apoptosis in human NCI-H146 cells xenografted in SCID mouse assessed as increase in PARP cleavage at 15 mg/kg, iv after 3 to 6 hrs by Western blotting analysis", "assay_type": "functional, organism-based", "parameters": "dose 15 mg/kg", "how_it_was_run": "(§6)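 SCID mice bearing subcutaneous H146 xenografts of about 100 mm³ got a single intravenous dose of 15 mg/kg or vehicle. Tumors were harvested at 3, 6 or 24 h. Western blot then measured total and cleaved PARP and caspase-3.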"}, "NCI-H146 [14]": {"tested_on": "NCI-H146", "assay": "Induction of apoptosis in human NCI-H146 cells xenografted in SCID mouse assessed as increase in caspase-3 cleavage at 15 mg/kg, iv after 3 to 6 hrs by Western blotting analysis", "assay_type": "functional, organism-based", "parameters": "dose 15 mg/kg", "how_it_was_run": "as §6"}, "NCI-H1963": {"tested_on": "NCI-H1963", "assay": "Cytotoxicity against human NCI-H1963 cells assessed as growth inhibition after 4 days by WST assay", "assay_type": "functional, cell-based", "conditions": "NCI-H1963, 96 h", "how_it_was_run": "as §1"}}, "note": "Activity calls are given as the source filed them. The calls are words filed in the database; no cut-off is given here.", "data": [{"smiles": "Cc1c(C(=O)NS(C)(=O)=O)c(-c2cccc(N3CCN(c4ccc(NS(=O)(=O)c5ccc(N[C@H](CCN(C)C)CSc6ccccc6)c([N+](=O)[O-])c5)cc4)CC3)c2)c(-c2ccc(Cl)cc2)n1C(C)C", "values": [{"measurement": "IC50", "setting": "NCI-H1417", "result": 2.3, "unit": "nM"}, {"measurement": "IC50", "setting": "NCI-H187", "result": 1.4, "unit": "nM"}, {"measurement": "Activity", "setting": "NCI-H146 [1]", "result": "Active"}, {"measurement": "Activity", "setting": "Mus musculus [2]", "result": "Non-toxic"}, {"measurement": "Activity", "setting": "Mus musculus [3]", "result": "Non-toxic"}, {"measurement": "Activity", "setting": "Mus musculus [4]", "result": "Non-toxic"}, {"measurement": "Activity", "setting": "[5]", "result": 47, "unit": "mm3"}, {"measurement": "Activity", "setting": "NCI-H146 [6]", "result": "Active"}, {"measurement": "MTD at 2 weeks", "setting": "[7]", "result": 15, "unit": "mg/kg"}, {"measurement": "Activity", "setting": "Mus musculus [8]", "result": 10, "unit": "%"}, {"measurement": "Activity", "setting": "Mus musculus [9]", "result": "< 5", "unit": "%"}, {"measurement": "IC50", "setting": "[10]", "result": "> 2000", "unit": "nM"}, {"measurement": "IC50", "setting": "[11]", "result": 1.3, "unit": "nM"}, {"measurement": "IC50", "setting": "Bcl-2-like protein 1", "result": 6.9, "unit": "nM"}, {"measurement": "Ki", "setting": "Bcl-2-like protein 1", "result": "< 1", "unit": "nM"}, {"measurement": "IC50", "setting": "[12]", "result": 1.8, "unit": "nM"}, {"measurement": "Ki", "setting": "[12]", "result": "< 1", "unit": "nM"}, {"measurement": "Activity", "setting": "NCI-H146 [13]", "result": "Active"}, {"measurement": "Activity", "setting": "NCI-H146 [14]", "result": "Active"}, {"measurement": "IC50", "setting": "NCI-H1963", "result": 1, "unit": "nM"}]}]}
